Compound activity deposited in PubChem BioAssay by several laboratories.
L major viab – Leishmania major promastigote growth inhibition, primary screen. Leishmania major promastigotes, resazurin fluorescence viability. 200,000 compounds, 9% hits. inhibition, % at 10 µM; in the data active means inhibition above about 50%;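 further: promastigotes grown with compound for 44 hours at 28 °C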
Diaphorase inh – diaphorase inhibitors and chemical oxidizers, primary screen, counter-screen for diaphorase-coupled primary assays, biochemical, uHTS, resorufin fluorescence | inhibition, % at 20 µM | diaphorase resazurin-to-resorufin fluorescence, NADH, 16 min; bacterial (C. kluyveri) enzyme, not human | 190,000 compounds, 0.69% hits | AID 1217, 2008;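 active means primary screen inhibition at 20 µM above a set limit, cut at about 50% in these data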;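 further: plate controls were DMSO with full reaction for no effect and wells lacking NADH for full effect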
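Test system: bacterial diaphorase enzyme (C. kluyveri); Quantity: 0.14 U/mL diaphorase, enzyme working solution; Times: reaction incubation of 16 min at room temperature; Measured by: fluorescence of resorufin formed from resazurin, Ex 544/Em 590 nm; Benchmarks: positive control minus NADH, DMSO neutral control.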
ROMK mod – ROMK potassium channel modulators, primary screen, cell-based, thallium flux, MLSMR library; B-score at 10 µM; 130,000 compounds, 2% hits; Tet-inducible ROMK, thallium flux fluorescence; actives lie on both sides; AID 1918, 2009;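 active means signal ratio slope over the read window, or its plate-corrected B-score, at least 3 SD from the plate mean, either direction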;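 further: B-score of the F/F0 ratio slope over 7 to 12 s after thallium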
Target sequence (P48048 whole entry, looked up): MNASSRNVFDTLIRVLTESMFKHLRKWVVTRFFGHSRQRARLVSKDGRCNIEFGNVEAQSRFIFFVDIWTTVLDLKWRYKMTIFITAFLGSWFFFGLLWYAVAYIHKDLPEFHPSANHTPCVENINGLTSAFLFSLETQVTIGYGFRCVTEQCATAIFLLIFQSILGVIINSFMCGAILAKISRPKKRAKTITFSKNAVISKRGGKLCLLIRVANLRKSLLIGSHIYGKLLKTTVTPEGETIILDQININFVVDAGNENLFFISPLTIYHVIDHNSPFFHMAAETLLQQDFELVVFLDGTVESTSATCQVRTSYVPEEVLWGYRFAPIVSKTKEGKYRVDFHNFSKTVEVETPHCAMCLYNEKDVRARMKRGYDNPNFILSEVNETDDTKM
WT yeast gro inh – growth inhibition of WT strain, primary screen, mitochondrial fusion inhibitor project, WT and mutant strains, chemical genetic; mitochondrial fusion phenotypic screen; inhibition, % at 10 µM; 190,000 compounds, 2.1% hits; AID 1362, 2008; in the data active means inhibition above about 58%; tested in S. cerevisiae
Cl transport mod – KCC2 cotransporter modulators, thallium flux, primary screen, cell-based, HEK293 KCC2, FluoZin-2 fluorescence, MLSMR | Solute carrier family 12 member 5 (Homo sapiens), Q9H2X9 | KCC2 cells, thallium flux FluoZin-2 fluorescence | B-score of Tl+ flux slope (higher = more flux/activation; lower = inhibition) at 10 µM | 190,000 compounds, 2.2% hits;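 active means thallium flux slope and its plate-corrected score both differing from the plate sample mean at a set confidence after two filtering rounds, in either direction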;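 further: slope of fluorescence scaled to starting intensity during 10 to 20 s after thallium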
Diaph act CS – compounds boosting diaphorase resazurin reduction – biochemical, uHTS, resorufin fluorescence, counter-screen for diaphorase-coupled primary assays, primary screen; Diaphorase/resazurin coupled assay, 16 min; active compounds read high; 1 = vehicle wells, 0 = NADH-free wells; AID 1229, 2008; 190,000 compounds, 0.005% hits; activation factor at 20 µM;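 active means diaphorase activity raised at least twofold by the compound at 20 µM; inactive means activation factor below 2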
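Test system: Clostridium kluyveri diaphorase, purified enzyme. Buffer or medium: 50 mM HEPES pH 7.4 buffer plus MgCl2 and Tween 20. Also added: 0.114 mM NADH and 0.1 mM resazurin, final amounts. Dosing: compound 20 µM once, DMSO 1%. Schedule: 16 min enzyme reaction, ambient temperature. Detection: fluorescence of resorufin, 544 nm excitation, 590 nm emission.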
Lmaj promast 1uM – Leishmania major promastigote growth inhibition, confirmation, 1 µM repeat of primary hits; shares compounds with L major viab; L. major promastigote growth, resazurin fluorescence, 48 h; inhibition, % at 1 µM; 1,100 compounds, 13% hits;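 active means inhibition above about 50% in both repeat tests, limit read from the data; inconclusive means one repeat under the set limit, the other over it; inactive means both repeats under the set limit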
KCC2 secondary – KCC2 modulators in sodium-free buffer, confirmation, cell-based, HEK293 KCC2, thallium flux, secondary assay | shares compounds with Cl transport mod | FluoZin2 fluorescence; active compounds read high | normalised thallium flux (F/F0 slope) at 10 µM | 3,700 compounds, 15% hits | AID 1713, 2009;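 active means thallium flux slope above the same plate's solvent-only control mean plus 3 SD; inconclusive means the two replicate wells disagree; inactive means no significant difference from solvent-only control wells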
KCC2 bumet counter – thallium flux persisting under bumetanide in KCC2 cells, confirmation, counter-screen for KCC2 modulator project, cell-based, HEK293 KCC2, FluoZin2, secondary assay 3; shares compounds with Cl transport mod; HEK293-KCC2 + bumetanide/ouabain; active compounds read high; normalized thallium flux at 10 µM; 3,700 compounds, 49% hits; AID 1714, 2009;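 active means thallium entry rate above the same plate's blocked-transporter control wells by more than 3 SD; inconclusive means the two repeat wells disagree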;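 further: raw slope of fluorescence over initial fluorescence between 10 and 20 s after thallium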
KCC2 secondary2 – KCC2 modulators without ouabain present, confirmation, cell-based, HEK293 KCC2, thallium flux, FluoZin2, secondary assay 2 | shares compounds with Cl transport mod | thallium flux FluoZin2 fluorescence; actives lie on both sides; F/F0 rise rate, 10–20 s post-thallium | normalized thallium flux at 10 µM | 3,700 compounds, 23% hits;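 active means thallium flux slope more than 3 SD above or below the plate's solvent-only control mean, mostly below; inconclusive means the two repeat wells disagreed; inactive means no significant shift from solvent-only controls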;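 further: raw slope with 0.1% DMSO as baseline and bumetanide as block control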
HEK counter1 – thallium flux modulation in parental HEK cells, confirmation, counter-screen for KCC2 modulator project, cell-based, counterscreen 1; shares compounds with Cl transport mod; 3,700 compounds, 46% hits; HEK293 parental cells, thallium flux FluoZin2, ouabain; baseline-ratio fluorescence slope, 10–20 s after thallium; AID 1716, 2009; thallium flux rate (normalised fluorescence) at 10 µM;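 active means thallium flux rate significantly above the same plate's solvent-only control wells, beyond their mean plus 3 SD; inconclusive means the two replicate wells gave conflicting results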
KCC2 ouabain – KCC2 inhibitors and activators, ouabain retest, confirmation, HEK-KCC2 cells. shares compounds with Cl transport mod. raw Tl+ flux slope (below DMSO = inhibition, above = activation) at 10 µM. 3,700 compounds, 48% hits. AID 1717, 2009. HEK293-KCC2, thallium flux FluoZin2 fluorescence; bidirectional: low = inhibitor, high = activator;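 active means thallium flux slope beyond 3 SD from same-plate DMSO control mean in most replicates, usually higher, sometimes lower; inconclusive means repeat tests gave conflicting results; inactive means no significant difference from controls in most replicates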;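 further: slope of initial-normalized fluorescence between seconds 10 and 20 after thallium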
HEK293 Tl flux2 – native HEK Tl+ uptake effects, second counter-screen – HEK cells, counterscreen 2, counter-screen for KCC2 modulator project, confirmation | shares compounds with Cl transport mod | HEK293 parental, thallium flux FluoZin-2 fluorescence slope | thallium flux slope at 10 µM | 3,700 compounds, 33% hits | AID 1718, 2009;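 active means thallium flux slope above the same plate's solvent-control mean plus 3 SD in both duplicate wells; inconclusive means duplicate wells that disagreed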;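 further: run without ouabain in cells lacking the KCC2 cotransporter; slope of fluorescence scaled to its starting value between 10 and 20 s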
ROMK retest – ROMK channel modulator hit retest, confirmation, cell-based, thallium flux, duplicate, resupplied hits; fluorescence ratio; active compounds read low; shares compounds with ROMK mod; normalized thallium flux (F/F0 slope) at 10 µM; AID 1917, 2009; 3,000 compounds, 54% hits;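 active means Flux at 10 µM at least 3 SD below or above vehicle control mean in one or both replicates; inconclusive means no clear call, values can overlap the other calls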
* = called active by the depositor. Shown are actives, neighbours in structure and some others; about 12% of the full set was active somewhere.

`O=C(Nc1cccc(-c2nnn(CC(=O)N3CCc4ccccc4C3)n2)c1)C1CCC1` gave L major viab 99*, Diaphorase inh 6, ROMK mod -0.34, WT yeast gro inh -3, Diaph act CS 0.9, Lmaj promast 1uM -2, KCC2 secondary 0.017, KCC2 bumet counter 0.0043, KCC2 secondary2 inconclusive, HEK counter1 inconclusive, KCC2 ouabain 0.014* and HEK293 Tl flux2 0.01.
For c1ccc(Sc2cccc3ccccc23)c(CNC2=NCCN2)c1 the results were L major viab 99*, Diaphorase inh -5, ROMK mod -3.1*, WT yeast gro inh 67, Cl transport mod -0.033, Diaph act CS 1, Lmaj promast 1uM -11 and ROMK retest 0.058*.
CC(C)CCn1c(O)c(N=Nc2ccccn2)c2ccccc21 was read as L major viab 69*, Diaphorase inh 15, ROMK mod 0.97, WT yeast gro inh 68*, Cl transport mod 6.9*, Diaph act CS 0.9, Lmaj promast 1uM -7, KCC2 secondary 0.0092, KCC2 bumet counter 0.021*, KCC2 secondary2 0.035, HEK counter1 inconclusive, KCC2 ouabain inconclusive and HEK293 Tl flux2 0.013.
For CC(=O)c1ccc(N2CCN(Cc3nc(Cc4ccccc4)no3)CC2)cc1 the results were L major viab -4, Diaphorase inh 4, ROMK mod 1.2, WT yeast gro inh -4, Cl transport mod -1.1 and Diaph act CS 1.
Screening O=c1n(S(=O)(=O)c2cccc3cccnc23)c2ccccc2n1S(=O)(=O)c1cccc2cccnc12 returned L major viab 44, Diaphorase inh 6, ROMK mod -1.2, WT yeast gro inh 2, Cl transport mod 0.64 and Diaph act CS 0.9.
Screening Cc1ccc(S(=O)(=O)N2CCC(=O)N(C(COCc3ccc(C(F)(F)F)cc3)Cc3ccccc3)CC2)cc1 (centres undefined) returned L major viab 73*, Diaphorase inh 7, ROMK mod -6.7*, WT yeast gro inh 11, Cl transport mod 1.7, Diaph act CS 0.9, Lmaj promast 1uM -9 and ROMK retest 0.075.
Screening O=C(CSc1nnc(Nc2ccccc2F)s1)Nc1cccc(S(=O)(=O)N2CCCCC2)c1 returned L major viab 49, Diaphorase inh 30, ROMK mod -0.91, WT yeast gro inh 1, Cl transport mod -0.99 and Diaph act CS 0.7.
For CCCCOC(=O)c1ccc(NC(=O)c2cc(Cl)c(Cl)cc2C(=O)O)cc1 the results were L major viab -9, Diaphorase inh -4, ROMK mod -0.13, WT yeast gro inh -2, Cl transport mod -0.26 and Diaph act CS 1.
For Cc1c(O)ccc(/C(Cc2ccc3ccccc3n2)=N\O)c1O the results were L major viab 59*, Diaphorase inh -5, WT yeast gro inh -9, Cl transport mod -4.9*, Diaph act CS 1.1, Lmaj promast 1uM -10, KCC2 secondary 0.008, KCC2 bumet counter 0.0039, KCC2 secondary2 0.029, HEK counter1 0.0064, KCC2 ouabain 0.015* and HEK293 Tl flux2 0.0095.
For CCOC(=O)c1cnc(SC2CC(=O)N(c3ccc(C)cc3)C2=O)nc1N (centres undefined) the results were L major viab 2, Diaphorase inh 12, ROMK mod 1.3, WT yeast gro inh -3, Cl transport mod 0.24 and Diaph act CS 0.9.
Cc1cc(N=Cc2cc(Br)ccc2O)no1 was read as L major viab -7, Diaphorase inh -2, WT yeast gro inh 11, Cl transport mod -0.51, Diaph act CS 1 and ROMK retest inconclusive.
CCOc1ccc(C(=O)OCC(=O)NC(C)C)cc1 was read as L major viab -7, Diaphorase inh -5, ROMK mod 1.2, WT yeast gro inh 2, Cl transport mod 0.63 and Diaph act CS 1.1.
For COc1ccc2cc(Br)ccc2c1CC(=O)NC1CC(C)(C)NC(C)(C)C1 the results were L major viab 100*, Diaphorase inh -1, ROMK mod -2.9*, WT yeast gro inh -8, Diaph act CS 1, Lmaj promast 1uM -10 and ROMK retest 0.067*.
Screening CC1=NN(c2ccccc2)C(=O)/C1=C\c1cn(CCC#N)nc1-c1ccc(Cl)cc1 returned L major viab 21, Diaphorase inh 23, ROMK mod -0.041, WT yeast gro inh 32, Cl transport mod -1.9 and Diaph act CS 0.8.
